Experimental findings from ChEMBL document CHEMBL1151744, “New analgesics synthetically derived from the paracetamol metabolite N-(4-hydroxyphenyl)-(5Z,8Z,11Z,14Z)-icosatetra-5,8,11,14-enamide” (J Med Chem, 2008) are described below.

The target of data set [1] is T1, Fatty-acid amide hydrolase 1 (Rattus norvegicus) (UniProt P97612).
T1 sequence (whole entry): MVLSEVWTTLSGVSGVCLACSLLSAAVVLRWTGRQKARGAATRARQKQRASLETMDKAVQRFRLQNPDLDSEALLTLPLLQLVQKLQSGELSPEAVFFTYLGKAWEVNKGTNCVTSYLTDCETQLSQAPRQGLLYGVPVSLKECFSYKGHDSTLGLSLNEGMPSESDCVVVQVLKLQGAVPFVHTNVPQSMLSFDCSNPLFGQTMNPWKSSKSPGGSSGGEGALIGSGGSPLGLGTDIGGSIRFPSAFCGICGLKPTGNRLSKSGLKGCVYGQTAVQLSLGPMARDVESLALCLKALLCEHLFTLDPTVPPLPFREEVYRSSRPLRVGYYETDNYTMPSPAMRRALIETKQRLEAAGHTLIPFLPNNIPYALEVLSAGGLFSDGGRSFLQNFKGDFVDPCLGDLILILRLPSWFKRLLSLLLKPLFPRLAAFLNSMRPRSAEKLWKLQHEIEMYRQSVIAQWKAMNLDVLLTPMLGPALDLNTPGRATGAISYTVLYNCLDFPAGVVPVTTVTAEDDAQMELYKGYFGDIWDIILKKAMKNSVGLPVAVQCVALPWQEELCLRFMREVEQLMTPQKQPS
Briefly: Inhibition of FAAH in rat brain membrane assessed as [14C]anandamide hydrolysis at 50 uM by scintillation counting. Format: cell membranes. The method in brief:
(§1)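 Enzyme source was a rat brain membrane pellet resuspended in 50 mM Tris-HCl, pH 9.0, 70 µg protein per assay. It was incubated with compound (10 or 50 µM) and [14C]anandamide (10000 cpm) for 30 min at 37 °C. After CHCl3/MeOH (1:1) extraction, [14C]ethanolamine in the aqueous phase was counted by scintillation. Points were run in duplicate.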

Data set [2] concerns the target T2, Cannabinoid receptor 1 (Homo sapiens, UniProt P21554). Briefly: Displacement of [3H]CP-55940 from human recombinant CB1 receptor expressed in HEK293 cells at 10 uM. Format: cell-based.
Data set [3] addresses T3, Cannabinoid receptor 2 (Homo sapiens, UniProt P34972). Briefly: Displacement of [3H]CP-55940 from human recombinant CB2 receptor expressed in HEK293 cells at 10 uM. Format: cell-based.
Data set [4] has as its target Prostaglandin G/H synthase 1 (Homo sapiens, UniProt P23219). Briefly: Inhibition of cyclooxygenase 1 in human whole blood assessed as thromboxane B2 level. Format: tissue-based. The method in brief: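 Fresh whole blood came from a healthy volunteer free of NSAIDs for 2 weeks. 1 mL aliquots received test agent in DMSO and were left to clot for 1 h at 37 °C. Serum TXB2 was measured by GC-MS/MS, in quadruplicate.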

Data set [5] relates to Mus musculus. Briefly: Toxicity in C57BL/6 mouse assessed as loss of locomotor behavior at 325 mg/kg. Details: dose 325 mg/kg. The data set is classed as organism-based. The conditions noted are these: in vivo.
For data set [6], the target named is T4, Prostaglandin G/H synthase 2 (Homo sapiens, UniProt P35354).
T4 sequence (P35354 whole entry): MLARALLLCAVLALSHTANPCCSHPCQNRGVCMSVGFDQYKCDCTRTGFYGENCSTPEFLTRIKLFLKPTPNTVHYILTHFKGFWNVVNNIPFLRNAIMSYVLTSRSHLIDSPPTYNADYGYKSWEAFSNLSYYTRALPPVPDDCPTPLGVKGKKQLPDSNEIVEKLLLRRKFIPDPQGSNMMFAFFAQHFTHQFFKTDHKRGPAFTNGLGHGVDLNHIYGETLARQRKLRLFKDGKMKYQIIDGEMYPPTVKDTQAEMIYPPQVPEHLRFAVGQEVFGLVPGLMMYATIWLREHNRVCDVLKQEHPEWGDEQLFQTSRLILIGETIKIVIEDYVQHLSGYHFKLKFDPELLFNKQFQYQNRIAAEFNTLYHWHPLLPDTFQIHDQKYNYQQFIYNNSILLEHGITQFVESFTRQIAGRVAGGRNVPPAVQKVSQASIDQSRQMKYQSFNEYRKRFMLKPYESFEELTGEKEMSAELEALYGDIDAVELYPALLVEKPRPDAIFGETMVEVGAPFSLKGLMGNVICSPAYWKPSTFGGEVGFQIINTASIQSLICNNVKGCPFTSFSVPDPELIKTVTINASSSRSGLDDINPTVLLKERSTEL
Nature of the data set: Inhibition of cyclooxygenase 2 in human whole blood assessed as prostaglandin E2 level.

Data set [7] deals with Mus musculus. Briefly: Antinociceptive activity against formalin-induced nociceptive behavior in C57BL/6 mouse assessed as mean licking time at 200 mg/kg, ip administered 15 mins prior to formalin challenge measured upto 10 mins relative to control. The data set is classed as functional. The settings on record: route intraperitoneal. The method in brief:
(§2)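 C57BL/6 mice (n = 6-8 per group) were habituated 15-20 min in an observation chamber with mirrors, then given the compound ip at 6 µL/g in PBS/DMSO. Formalin (5%, 20 µL) went into the dorsal left hind paw 15 min later. Licking of the injected paw was summed over 0-10 min (phase 1) and 15-45 min (phase 2) and expressed as % of the vehicle control. Groups were compared by t test.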

Data set [8] relates to Mus musculus. Briefly: Antinociceptive activity against formalin-induced nociceptive behavior in C57BL/6 mouse assessed as mean licking time at 200 mg/kg, ip administered 15 mins prior to formalin challenge measured after 15 to 45 mins relative to control. The conditions noted are these: route intraperitoneal. Format: functional. The method in brief:
as §2

Data set [9] concerns the target T2, Cannabinoid receptor 1. Briefly: Displacement of [3H]CP-55940 from human recombinant CB1 receptor expressed in HEK293 cells. Format: cell-based. The method in brief:
(§3)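 Membranes were from HEK-293 cells overexpressing human CB1 or CB2, with [3H]CP-55,940 as radioligand (Kd 0.18 nM CB1, 0.31 nM CB2). Test compound (1 nM-10 µM) was incubated 90 min at 30 °C. Displaced radioligand was counted by scintillation. Ki came from IC50 via Cheng-Prusoff, with triplicate points; single-concentration screens were run in duplicate.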

Data set [10] has as its target T3, Cannabinoid receptor 2. Nature of the data set: Displacement of [3H]CP-55940 from human recombinant CB2 receptor expressed in HEK293 cells. Format: cell-based. The method in brief: as §3
Data set [11] concerns the target T1, Fatty-acid amide hydrolase 1 (Rattus norvegicus). Nature of the data set: Inhibition of FAAH in rat brain membrane assessed as [14C]anandamide hydrolysis at 10 uM by scintillation counting. The data set is classed as cell membranes. An outline of the steps:
as §1

Data set [12] has as its system Mus musculus. Nature of the data set: Antinociceptive activity against formalin-induced nociceptive behavior in C57BL/6 mouse assessed as mean licking time at 27.5 mg/kg, ip administered 15 mins prior to formalin challenge measured after 15 to 45 mins relative to control. The data set is classed as functional. The settings on record: route intraperitoneal. An outline of the steps:
as §2

Data set [13] has as its system Mus musculus. Briefly: Antinociceptive activity against formalin-induced nociceptive behavior in C57BL/6 mouse assessed as mean licking time at 55 mg/kg, ip administered 15 mins prior to formalin challenge measured after 15 to 45 mins relative to control. The data set is classed as functional. The conditions noted are these: route intraperitoneal. The method in brief:
as §2

The test system of data set [14] is Mus musculus. Briefly: Antinociceptive activity against formalin-induced nociceptive behavior in C57BL/6 mouse assessed as mean licking time at 275 mg/kg, ip administered 15 mins prior to formalin challenge measured after 15 to 45 mins relative to control. Format: functional. The settings on record: route intraperitoneal. The method in brief: as §2
The species entered for data set [15] is Mus musculus. Briefly: Toxicity in C57BL/6 mouse assessed as loss of locomotor behavior. Format: organism-based. The settings on record: in vivo.
Data set [16] deals with Mus musculus. Briefly: Antinociceptive activity against formalin-induced nociceptive behavior in C57BL/6 mouse assessed as mean licking time lat 27.5 mg/kg, ip administered 15 mins prior to formalin challenge measured upto 10 mins relative to control. Format: functional. The conditions noted are these: route intraperitoneal. An outline of the steps:
as §2

Data set [17] concerns Mus musculus. Nature of the data set: Antinociceptive activity against formalin-induced nociceptive behavior in C57BL/6 mouse assessed as mean licking time at 55 mg/kg, ip administered 15 mins prior to formalin challenge measured upto 10 mins relative to control. The data set is classed as functional. The settings on record: route intraperitoneal. The method in brief:
as §2

For data set [18], the system named is Mus musculus. Briefly: Antinociceptive activity against formalin-induced nociceptive behavior in C57BL/6 mouse assessed as mean licking time at 275 mg/kg, ip administered 15 mins prior to formalin challenge measured upto 10 mins relative to control. Format: functional. The conditions noted are these: route intraperitoneal. The method in brief:
as §2

The target in data set [19] is T5, Prostaglandin G/H synthase 2 (Homo sapiens) (UniProt P35354).
T5 sequence (whole entry): T4 sequence (P35354 whole entry)
Nature of the data set: Inhibition of cyclooxygenase 2 in human whole blood assessed as prostaglandin E2 level.

The source made the active and inactive calls. The rule behind the calls is not given here.

T2 sequence (P21554 whole entry): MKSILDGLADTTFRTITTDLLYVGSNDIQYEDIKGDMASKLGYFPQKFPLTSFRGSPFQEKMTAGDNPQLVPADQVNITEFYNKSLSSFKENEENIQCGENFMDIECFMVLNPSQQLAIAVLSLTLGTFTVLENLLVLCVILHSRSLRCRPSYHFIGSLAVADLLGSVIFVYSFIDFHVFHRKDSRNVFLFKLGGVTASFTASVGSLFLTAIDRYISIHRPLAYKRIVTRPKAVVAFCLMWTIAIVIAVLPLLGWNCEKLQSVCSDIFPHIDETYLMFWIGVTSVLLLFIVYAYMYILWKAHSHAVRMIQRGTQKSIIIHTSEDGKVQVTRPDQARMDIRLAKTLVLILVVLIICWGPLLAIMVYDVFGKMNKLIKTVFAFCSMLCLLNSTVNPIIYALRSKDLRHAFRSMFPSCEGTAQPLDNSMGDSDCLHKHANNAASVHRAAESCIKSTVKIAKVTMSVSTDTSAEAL
T3 sequence (P34972 whole entry): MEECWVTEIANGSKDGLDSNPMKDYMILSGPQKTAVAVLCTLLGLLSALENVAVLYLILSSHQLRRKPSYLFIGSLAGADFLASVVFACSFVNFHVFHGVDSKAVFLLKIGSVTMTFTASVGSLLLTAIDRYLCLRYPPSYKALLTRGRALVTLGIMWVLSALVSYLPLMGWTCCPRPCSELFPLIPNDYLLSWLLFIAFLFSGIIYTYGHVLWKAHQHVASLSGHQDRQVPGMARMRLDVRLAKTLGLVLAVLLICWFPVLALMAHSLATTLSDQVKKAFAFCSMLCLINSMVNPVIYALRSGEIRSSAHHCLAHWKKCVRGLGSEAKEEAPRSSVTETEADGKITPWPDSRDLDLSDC
Chain of Prostaglandin G/H synthase 1 (P23219 whole entry): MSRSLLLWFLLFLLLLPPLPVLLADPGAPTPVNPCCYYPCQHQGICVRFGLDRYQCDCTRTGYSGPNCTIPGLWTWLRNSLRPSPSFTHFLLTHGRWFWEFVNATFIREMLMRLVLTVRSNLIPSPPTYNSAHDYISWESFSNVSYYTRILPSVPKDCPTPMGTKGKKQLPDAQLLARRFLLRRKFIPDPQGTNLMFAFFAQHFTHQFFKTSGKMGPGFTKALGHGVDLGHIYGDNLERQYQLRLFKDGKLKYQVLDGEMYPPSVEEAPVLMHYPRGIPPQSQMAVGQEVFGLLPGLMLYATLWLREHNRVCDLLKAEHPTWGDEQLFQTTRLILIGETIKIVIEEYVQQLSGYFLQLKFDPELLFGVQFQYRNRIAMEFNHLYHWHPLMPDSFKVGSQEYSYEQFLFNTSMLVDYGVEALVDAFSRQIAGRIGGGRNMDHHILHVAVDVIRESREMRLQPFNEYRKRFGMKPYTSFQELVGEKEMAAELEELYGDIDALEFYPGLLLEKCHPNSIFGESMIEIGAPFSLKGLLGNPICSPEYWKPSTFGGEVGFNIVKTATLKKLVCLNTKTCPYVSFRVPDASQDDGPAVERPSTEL

As to `COc1cc(NC(C)=O)ccc1O`, the inhibition in data set [1] came to 8%. The Activity at Cannabinoid receptor 1 [2] was 16%; at Cannabinoid receptor 2 [3], 22%; with Mus musculus [5], “Toxic”. In addition, the IC50 is 234000 nM in data set [4] and 138000 nM in [6].
Take `CC(=O)Nc1ccc(O)cc1` [ACETAMINOPHEN]: the Activity stood at 100% in the data set on Mus musculus [7], 47% in the data set on Mus musculus [8], 13% on Cannabinoid receptor 1 [2] and 15% on Cannabinoid receptor 2 [3]. Also, in data set [1], the inhibition amounted to 22%. Also, the outcome in data set [4] was Active.
As for `CCCCC/C=C\C/C=C\C/C=C\C/C=C\CCCC(=O)Nc1ccc2[nH]ncc2c1`, the inhibition constant (Ki) at Cannabinoid receptor 1 [9] was 300 nM; on Cannabinoid receptor 2 [10], 1000 nM. Also, the figures for the inhibition in [1] and in [11] were 2% and 1%, respectively.
For the compound `CC(=O)NCc1ccc(O)cc1`, the Activity with Mus musculus [12] was 97%; in the data set on Mus musculus [13], 71%; in the data set on Mus musculus [14] it was 37%; on Cannabinoid receptor 1 [2] it was 5%; at Cannabinoid receptor 2 [3], 7%; in the data set listed under Mus musculus [15] it was “Non-toxic”. For the same compound, the Activity in the data set on Mus musculus [16] turned out to be 227%; in the data set on Mus musculus [17], 128%; in the data set with Mus musculus [18] it was 50%. Further, in data set [1], the inhibition came to 4%. Moreover, the result in data set [4] and in data set [19] was inactive.
Take `CCCCC/C=C\C/C=C\C/C=C\C/C=C\CCCC(=O)NCc1ccc(O)cc1`: the results for the Ki on Cannabinoid receptor 1 [9] and on Cannabinoid receptor 2 [10] were 200 nM and 100 nM, respectively. Also, the inhibition in [1] stood at 88%; in data set [11] it was 56%.
